The source of these data is ChEMBL document CHEMBL3785023, “Development and Pharmacological Characterization of Selective Blockers of 2-Arachidonoyl Glycerol Degradation with Efficacy in Rodent Models of Multiple Sclerosis and Pain” (J Med Chem, 2016).

The term IC50 denotes the concentration that inhibits the measured activity by half.

Experiment [1] deals with T1, Fatty-acid amide hydrolase 1 (Mus musculus, UniProt O08914).
T1 sequence (O08914 whole entry): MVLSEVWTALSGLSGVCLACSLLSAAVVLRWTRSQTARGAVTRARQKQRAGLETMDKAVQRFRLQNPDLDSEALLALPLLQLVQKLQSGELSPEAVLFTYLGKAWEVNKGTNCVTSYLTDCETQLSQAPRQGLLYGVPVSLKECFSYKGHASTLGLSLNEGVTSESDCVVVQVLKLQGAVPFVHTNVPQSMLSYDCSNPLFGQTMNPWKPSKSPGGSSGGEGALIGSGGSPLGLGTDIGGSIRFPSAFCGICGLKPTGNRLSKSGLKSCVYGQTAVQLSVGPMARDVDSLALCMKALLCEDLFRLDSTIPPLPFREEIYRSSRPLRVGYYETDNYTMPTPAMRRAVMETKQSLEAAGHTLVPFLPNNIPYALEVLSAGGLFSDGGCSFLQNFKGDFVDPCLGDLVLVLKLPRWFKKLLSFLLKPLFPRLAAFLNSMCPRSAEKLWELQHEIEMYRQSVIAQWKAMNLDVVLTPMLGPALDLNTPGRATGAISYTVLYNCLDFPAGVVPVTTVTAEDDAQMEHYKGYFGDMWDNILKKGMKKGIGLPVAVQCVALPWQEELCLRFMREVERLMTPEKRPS
Description: Inhibition of FAAH in mouse brain membrane using [13C]oleamide as substrate by LC-MS analysis. It is filed as cell membranes.

Experiment [2] addresses T2, Fatty-acid amide hydrolase 1 (Rattus norvegicus, UniProt P97612).
T2 sequence (P97612 whole entry): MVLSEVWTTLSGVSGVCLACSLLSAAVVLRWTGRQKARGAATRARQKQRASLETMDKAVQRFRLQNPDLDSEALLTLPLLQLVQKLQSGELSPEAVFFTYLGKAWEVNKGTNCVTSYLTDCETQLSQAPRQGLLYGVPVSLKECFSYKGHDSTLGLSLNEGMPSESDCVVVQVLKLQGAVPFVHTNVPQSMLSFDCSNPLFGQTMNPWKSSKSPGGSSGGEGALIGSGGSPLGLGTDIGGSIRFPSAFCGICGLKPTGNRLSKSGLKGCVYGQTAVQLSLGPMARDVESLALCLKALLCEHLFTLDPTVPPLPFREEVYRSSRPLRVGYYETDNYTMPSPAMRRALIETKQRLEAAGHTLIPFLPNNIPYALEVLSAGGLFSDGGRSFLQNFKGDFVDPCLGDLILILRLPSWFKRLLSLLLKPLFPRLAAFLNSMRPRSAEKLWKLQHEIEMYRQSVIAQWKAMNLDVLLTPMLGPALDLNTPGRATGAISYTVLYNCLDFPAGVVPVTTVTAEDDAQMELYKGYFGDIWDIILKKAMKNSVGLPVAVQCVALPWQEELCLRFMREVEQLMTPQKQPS
Kind of experiment: Inhibition of FAAH in rat brain membranes using N-arachidonoyl-[14C]-ethanolamine as substrate assessed as reduction in [14C]ethanolamine production incubated for 30 mins by scintillation counting method. Format: cell membranes, Membrane. The procedure, abridged:
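10,000×g membrane fraction of rat brain (70 µg per sample) incubated in 50 mM Tris-HCl pH 9.5 at 37 °C for 30 min with N-arachidonoyl-[14C]-ethanolamine diluted with AEA. Released [14C]-ethanolamine measured by scintillation counting of the aqueous phase after CHCl3/MeOH 1:1 extraction. Means of three experiments.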

Experiment [3] concerns the target T3, Monoglyceride lipase (Homo sapiens, UniProt Q99685).
T3 sequence (Q99685 whole entry): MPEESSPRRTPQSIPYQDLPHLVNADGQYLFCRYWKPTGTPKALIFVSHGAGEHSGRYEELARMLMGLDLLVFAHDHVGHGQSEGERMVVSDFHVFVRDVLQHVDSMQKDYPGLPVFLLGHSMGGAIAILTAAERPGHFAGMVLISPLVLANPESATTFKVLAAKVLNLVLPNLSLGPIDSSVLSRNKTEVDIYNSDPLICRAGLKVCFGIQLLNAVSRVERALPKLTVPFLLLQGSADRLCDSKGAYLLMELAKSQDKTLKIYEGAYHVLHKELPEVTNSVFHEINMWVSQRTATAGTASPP
Description: Inhibition of recombinant C-terminal His6-tagged human MAGL expressed in Escherichia coli using 2-arachidonoyl-[3H]-glycerol as substrate incubated for 20 mins by scintillation counting method.

For experiment [4], the target named is T4, Fatty-acid amide hydrolase 1 (Homo sapiens, UniProt O00519).
T4 sequence (O00519 whole entry): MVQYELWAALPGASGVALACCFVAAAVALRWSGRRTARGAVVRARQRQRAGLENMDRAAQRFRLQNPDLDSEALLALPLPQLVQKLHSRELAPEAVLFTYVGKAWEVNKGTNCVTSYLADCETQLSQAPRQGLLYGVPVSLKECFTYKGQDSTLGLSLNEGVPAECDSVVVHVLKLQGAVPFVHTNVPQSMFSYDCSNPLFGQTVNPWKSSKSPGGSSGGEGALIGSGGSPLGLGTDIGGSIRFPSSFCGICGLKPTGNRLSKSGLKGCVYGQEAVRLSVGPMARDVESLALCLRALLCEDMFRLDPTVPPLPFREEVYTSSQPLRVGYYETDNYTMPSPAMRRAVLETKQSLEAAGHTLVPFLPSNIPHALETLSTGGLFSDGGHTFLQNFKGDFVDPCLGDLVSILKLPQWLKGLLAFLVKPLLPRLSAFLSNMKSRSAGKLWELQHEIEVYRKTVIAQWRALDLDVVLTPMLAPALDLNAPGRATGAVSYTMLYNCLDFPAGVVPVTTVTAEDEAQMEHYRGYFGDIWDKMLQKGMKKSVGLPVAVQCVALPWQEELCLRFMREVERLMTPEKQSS
Description: Inhibition of recombinant C-terminal His-tagged human FAAH expressed in sf21 cells using N-arachidonoyl-[14C]-ethanolamine as substrate assessed as reduction in [14C]ethanolamine production incubated for 30 mins by scintillation counting method. The procedure, abridged: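 Human recombinant FAAH (2 µg/sample) incubated in 50 mM Tris-HCl, pH 9.5, 37 °C, 30 min with N-arachidonoyl-[14C]-ethanolamine diluted with unlabelled AEA. [14C]-ethanolamine released was quantified by scintillation counting of the aqueous phase after extraction with 2 volumes CHCl3/MeOH 1:1. Values are means of three experiments.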

Experiment [5] can be described thus: Selectivity ratio of IC50 for human recombinant C-terminal His-tagged FAAH expressed in sf21 cells to IC50 for recombinant C-terminal His6-tagged human MAGL expressed in Escherichia coli. The procedure, abridged: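 Ratio of IC50 values from two radiometric assays, each read by scintillation counting of the aqueous phase after CHCl3/MeOH 1:1 extraction. MGL assay: 10,000xg cytosolic fraction of human recombinant MGL (0.05 µg/sample), 50 mM Tris-HCl pH 7.0, 37 °C, 20 min, 2-arachidonoyl-[3H]-glycerol. FAAH assay: human recombinant FAAH (2 µg/sample), pH 9.5, 37 °C, 30 min, [14C]-anandamide. Means of three experiments.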

Experiment [6] has as its target T3, Monoglyceride lipase. Description: Inhibition of recombinant C-terminal His6-tagged human MAGL expressed in Escherichia coli using 2-arachidonoyl-[3H]-glycerol as substrate preincubated for 10 mins followed by substrate addition measured after 20 mins by scintillation counting method. The procedure, abridged:
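Human recombinant MGL (10,000xg cytosolic fraction, 0.05 µg/sample) is pre-incubated with compound for 10 min. It is then incubated 20 min at 37 °C in 50 mM Tris-HCl pH 7.0 with 2-arachidonoyl-[3H]-glycerol diluted with unlabelled 2-AG. The mix is extracted with 2 vol CHCl3/MeOH 1:1, and [3H]-glycerol in the aqueous phase is counted by scintillation. Values are means of three experiments.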

In experiment [1], `O=C(Oc1ccc([N+](=O)[O-])cc1)N1CCC(C(O)(c2ccc3c(c2)OCO3)c2ccc3c(c2)OCO3)CC1` gave a concentration for half-maximal inhibition (IC50) greater than 10 µM.

Consider `COc1ccc([C@H]2C(=O)N(C3CCN(C(=O)n4cncn4)CC3)[C@@H]2c2ccc(OC)c(OC)c2)cc1` (racemic), for which, in experiment [2], the IC50 came out at 0.725 µM.

With `O=C1[C@H](c2ccc(F)cc2)[C@@H](c2ccc3c(c2)OCO3)N1C1CCN(C(=O)n2ccnc2)CC1` (racemic), on Monoglyceride lipase [3], the concentration for half-maximal inhibition (IC50) is greater than 10 µM.

Regarding `COc1ccc([C@H]2C(=O)N(C3CCN(C(=O)n4cncn4)CC3)[C@@H]2c2ccc3c(c2)OCO3)cc1` (racemic), in experiment [2], the half-maximal inhibitory concentration (IC50) worked out at 2.59 µM.

For the molecule `O=C(Oc1ccc([N+](=O)[O-])cc1)N1CCC(N2C(=O)[C@H](c3ccc(F)cc3)[C@H]2c2ccc3c(c2)OCO3)CC1` (racemic), the results for the IC50 (at Monoglyceride lipase [3]; in experiment [4]) were 0.00141 µM and greater than 10 µM, respectively. In addition, in experiment [5], the Ratio IC50 is greater than 7.

Turning to `O=C(OC(C(F)(F)F)C(F)(F)F)N1CCC(N2C(=O)[C@H](c3ccc(F)cc3)[C@H]2c2ccc3c(c2)OCO3)CC1` (racemic), the IC50 in experiment [2] was greater than 50 µM.

On to `COc1ccc([C@H]2C(=O)N(C3CCN(C(=O)n4cncn4)CC3)[C@@H]2c2ccc(OC)c(OC)c2)cc1OC` (racemic), for which, in experiment [2], the IC50 was greater than 10 µM.

Consider `O=C1[C@H](c2ccc(F)cc2)[C@@H](c2ccc3c(c2)OCO3)N1C1CCN(C(=O)n2cncn2)CC1` [listing 1 of 2 here], for which the IC50 at Monoglyceride lipase [3] was 0.0046 µM; in experiment [4] it was 4.05 µM; on Monoglyceride lipase [6], 0.104 µM.

In the case of `O=C1[C@H](c2ccc(F)cc2)[C@@H](c2ccc3c(c2)OCO3)N1C1CCN(C(=O)n2cncn2)CC1` [listing 2 of 2 here], the Ratio IC50 in experiment [5] was 880.

For `O=C(N1CCCCC1)n1cncn1`, the IC50 at Monoglyceride lipase [3] is greater than 10 µM.

Take `O=C1[C@H](c2ccc(F)cc2)[C@@H](c2ccc3c(c2)OCO3)N1C1CCN(Cc2ccccc2)CC1` (racemic): the IC50 at Monoglyceride lipase [3] is greater than 10 µM.

Regarding `O=C1[C@H](c2ccc(F)cc2)[C@@H](c2ccc3c(c2)OCO3)N1C1CCNCC1` (racemic), the IC50 at Monoglyceride lipase [3] was greater than 10 µM.

In the case of `COc1ccc([C@H]2C(=O)N(C3CCN(C(=O)n4cncn4)CC3)[C@@H]2c2ccc(OC)cc2)cc1` (racemic), the IC50 in experiment [2] was 3.68 µM.

`O=C1[C@@H](c2ccc(F)cc2)[C@H](c2ccc3c(c2)OCO3)N1C1CCN(C(=O)n2cncn2)CC1`: the IC50 at Monoglyceride lipase [3] was determined as 0.0312 µM; in experiment [4], 7.74 µM; on Monoglyceride lipase [6], 0.728 µM. For the same molecule, in experiment [5], the Ratio IC50 amounted to 248.
